The nature of test [1]: inhibitors of TNFa-induced NFkB p65 translocation, primary screen, imaging, HUVEC, MLSMR starter and 10KST1 sets (AID 438;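 active = inhibition above 20% together with a positive visual image hit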;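 note: compound added about 3h40 before a 20 min TNFalpha stimulation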;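 for inhibition: signal is the nuclear over cytoplasmic p65 intensity ratio per well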). Particulars: HUVEC TNFa-induced p65 nuclear translocation; cell count: measured here: nuclei count (cytotoxicity indicator), at 2.08 µM; inhibition: at 2 µM, stronger effect = higher value, 0% TNFa-plus-vehicle, 100% no-TNFa wells.
The nature of test [2]: inhibitors of mutant huntingtin aggregation, primary screen, imaging, exon1htt(103Q)mCFP cells, high-content imaging (AID 483;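 active = visual image review flags a hit and inhibition of aggregation exceeds 20%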;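 note: compound exposure lasted 3 days before fixation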;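 for nuclei count: percent of the per-plate median nuclei count of sample wells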). Particulars: exon1htt(103Q)mCFP cell line, aggregate imaging, at 2 µM; inhibition of aggregation: stronger effect = higher value; nuclei count: measured here: cell count, toxicity.
Test [3] is described as follows: inhibitors of E-selectin induction by TNFa, primary screen, imaging, HUVEC, immunofluorescence, MLSMR starter and 10KST1 sets (AID 487;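 active = visually confirmed hit in the image check and inhibition above 20%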;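 for inhibition: signal is fraction of cell area covered by stained E-selectin grains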;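 for nuclei count: 100% = median nuclei count of all wells on the same plate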). The conditions noted are these: HUVEC TNFalpha-induced E-selectin immunofluorescence imaging, at 2 µM; inhibition: stronger effect = higher value; nuclei count: measured here: cell number, toxicity.
Test [4] has as its target Voltage-gated potassium channel subunit beta-2 (Rattus norvegicus) (UniProt P62483). Kind of test: KvBeta enzyme negative modulators, primary screen, biochemical, NADPH fluorescence (AID 622;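 active = fluorescence slope higher than the sample average by over 3 SD, cut at about -0.22 in these data, passing the limit was not always enough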;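 note: slope of raw intensity against log time taken from 70 to 1610 s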). Particulars: recombinant KvBeta, 4-cyanobenzaldehyde reduction, at 10 µM, stronger effect = higher value.
The target is the same in test [5]. The experiment in a line: KvBeta positive modulators, primary screen, biochemical, NADPH fluorescence (AID 623;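 active = NADPH fluorescence slope more negative than the mean of all samples by about 3 SD, 99.7% confidence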;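 note: fluorescence intensity change per second fitted from 20 to 320 s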). Particulars: Recombinant KvBeta, NADPH fluorescence decrease slope, 10 min; at 10 µM; stronger effect = lower value.
In test [6] the target is Muscarinic acetylcholine receptor M4 (Homo sapiens) (UniProt P08173). The experiment in a line: compounds altering M4/GIRK thallium flux, either direction, primary screen, M4 allosteric agonist project, cell-based, HEK293 M4/GIRK, BTC-AM (AID 625).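 Note: thallium influx through GIRK channels coupled to M4 in HEK293 cells with BTC-AM dye.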 The conditions noted are these: at 10 µM, actives lie on both sides. The procedure, abridged:
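Material – HEK293 cells with M4 receptor and GIRK channels · Buffer or medium – pH 7.3 thallium assay buffer · Doses – one dose, 10 µM final · Timing – cells overnight at 37 °C, BTC-AM loading 1 h, reads 2 min total · Measured by – kinetic fluorescence with BTC-AM dye · Controls – carbachol and DMSO controls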

The nature of test [7]: inhibitors of Sendai virus-induced IRF3 signaling, primary screen, TLR/RLR signaling modifier project, cell-based, Sendai virus stimulus, luciferase, 10K MLSCN set (AID 602276;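 active = inhibition at or above 50% at 10 µM; inactive = inhibition below 50%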;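 note: firefly luciferase from ISG56 promoter only with Renilla not read in this screen; 0% = Sendai virus plus DMSO and 100% = medium plus DMSO without virus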). The conditions noted are these: HEK293 RL24 IRF3 luciferase reporter, at 10 µM, stronger effect = higher value.
Test [8] in a line: inhibitors of poly I:C-induced TLR3 signaling, primary screen, cell-based, poly I:C stimulus, luciferase, 10K MLSCN set (AID 602277;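 active = inhibition of the reporter signal at or above 50%; inactive = inhibition below 50%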). Particulars: HEK293-TLR3 RL24 IRF3 luciferase reporter, at 10 µM, stronger effect = higher value. In general terms: Reporter assays use an easily measured gene product as a stand-in for the process of interest.

Calls of active or inactive are those of the source.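 Rule for the calls, unless noted: active = fluorescence slope after compound addition differing from the mean of all tested samples at 99.7% confidence, mostly higher but some lower; inactive = the rest.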

Chain of Muscarinic acetylcholine receptor M4 (Homo sapiens) (P08173 whole entry, looked up): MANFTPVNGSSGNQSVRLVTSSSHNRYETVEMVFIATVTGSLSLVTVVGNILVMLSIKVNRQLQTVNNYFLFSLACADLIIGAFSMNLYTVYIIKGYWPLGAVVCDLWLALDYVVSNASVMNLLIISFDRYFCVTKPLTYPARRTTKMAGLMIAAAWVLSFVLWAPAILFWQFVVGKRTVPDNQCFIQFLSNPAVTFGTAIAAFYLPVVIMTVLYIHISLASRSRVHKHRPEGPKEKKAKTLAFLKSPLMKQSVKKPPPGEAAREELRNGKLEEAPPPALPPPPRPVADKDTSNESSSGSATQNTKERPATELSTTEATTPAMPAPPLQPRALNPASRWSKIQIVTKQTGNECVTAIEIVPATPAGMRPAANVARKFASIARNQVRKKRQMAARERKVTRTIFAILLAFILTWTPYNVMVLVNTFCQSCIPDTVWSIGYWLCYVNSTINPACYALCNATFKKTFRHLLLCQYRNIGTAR
Chain of Voltage-gated potassium channel subunit beta-2 (Rattus norvegicus) (P62483 whole entry, looked up): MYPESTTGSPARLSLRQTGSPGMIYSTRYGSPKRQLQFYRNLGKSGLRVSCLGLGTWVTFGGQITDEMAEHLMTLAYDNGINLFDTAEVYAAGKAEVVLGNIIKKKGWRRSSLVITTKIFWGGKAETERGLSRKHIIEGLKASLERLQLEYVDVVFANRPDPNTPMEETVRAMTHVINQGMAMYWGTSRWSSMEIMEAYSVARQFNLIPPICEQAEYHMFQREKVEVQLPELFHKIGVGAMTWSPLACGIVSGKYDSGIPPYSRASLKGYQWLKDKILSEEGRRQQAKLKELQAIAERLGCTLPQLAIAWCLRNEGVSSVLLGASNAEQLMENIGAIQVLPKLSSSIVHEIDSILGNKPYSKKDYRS

Regarding `O=S(=O)(c1ccc2c(c1)OCCO2)N(Cc1ccc(F)cc1)Cc1nnc(-c2cccs2)o1`, the cell count in test [1] came to 383. In addition, the inhibition in test [1] is -21.4% (inactive); in test [3], -14.4% (inactive); in test [7], 13.3% (inactive); in test [8], 26.7% (inactive). In addition, the inhibition of aggregation in test [2] was -14.7% (inactive). For the same compound, the nuclei count is 106% in test [2] and 119% in test [3]. Also, the fluorescence slope was -0.543 (inactive) in test [4] and 0.00797 (inactive) in test [6]. Moreover, the NADPH fluorescence slope in test [5] was -0.000116 (inactive).

In the case of `C/C(N)=C(/C#N)C(=O)COC(=O)COc1ccc(Cl)cc1`, the cell count in test [1] was 500. Besides, the inhibition in test [1] is 4.3% (inactive); in test [3] it was -5.5% (inactive); in test [7] it was 18.1% (inactive); in test [8], 23.1% (inactive). For the same compound, in test [2], the inhibition of aggregation is 11.4% (inactive). The nuclei count in test [2] came out at 97.4%; in test [3], 105%. Also, the fluorescence slope was -0.414 (inactive) in test [4] and 0.00641 (inactive) in test [6]. Moreover, the NADPH fluorescence slope in test [5] was 9.1e-05 (inactive).

As for `COCCn1c(=O)[nH]c2cc(C(=O)N3CCN(c4ccccc4OC)CC3)ccc2c1=O`, in test [1], the cell count was determined as 806. Moreover, the inhibition was -7.9% (inactive) in test [1], -28.7% (inactive) in test [3], 10.5% (inactive) in test [7] and 12.4% (inactive) in test [8]. Also, the inhibition of aggregation in test [2] is 5.5% (inactive). For the same compound, the nuclei count in test [2] turned out to be 102%; in test [3], 117%. Besides, the fluorescence slope in test [4] is -0.44 (inactive); in test [6], 0.00559 (inactive). Further, the NADPH fluorescence slope in test [5] is 9.4e-06 (inactive).

For the compound `C=CCn1c(SCc2cc(=O)n3ccsc3n2)nnc1C1CCCCC1`, the cell count in test [1] was determined as 439. Also, the inhibition in test [1] was 3.8% (inactive); in test [3], 3.6% (inactive); in test [7], 9.44% (inactive); in test [8], 21.1% (inactive). In addition, in test [2], the inhibition of aggregation was -27.5% (inactive). Moreover, the nuclei count in test [2] worked out at 104%; in test [3] it was 116%. Moreover, the fluorescence slope in test [4] was -0.561 (inactive); in test [6], 0.00775 (inactive). For the same compound, in test [5], the NADPH fluorescence slope was -1.8e-05 (inactive).

Regarding `COCCN1C(=O)c2oc3c(C)cc(C)cc3c(=O)c2C1c1cccc(O)c1` (centres undefined), the cell count in test [1] amounted to 561. Moreover, the inhibition in test [1] is -25% (inactive); in test [3], -66% (inactive); in test [7], 8.51% (inactive); in test [8], -1.3% (inactive). Moreover, the inhibition of aggregation in test [2] was 6.4% (inactive). Moreover, the nuclei count in test [2] came to 95.1%; in test [3], 120%. Moreover, the results for the fluorescence slope in test [4] and in test [6] were -0.545 (inactive) and 0.00558 (inactive), respectively. Moreover, in test [5], the NADPH fluorescence slope was -5.1e-05 (inactive).

With `Cc1cccc(NCc2ccccc2O)c1`, the cell count in test [1] was 454. The inhibition is 4.9% (inactive) in test [1], 10.3% (inactive) in test [3], 10.1% (inactive) in test [7] and 3.99% (inactive) in test [8]. The inhibition of aggregation in test [2] is 1.3% (inactive). Besides, the nuclei count is 94.5% in test [2] and 104% in test [3]. Moreover, the values for the fluorescence slope in test [4] and in test [6] were -0.55 (inactive) and 0.00568 (inactive), respectively. For the same compound, in test [5], the NADPH fluorescence slope is -2.3e-05 (inactive).

Turning to `Cc1ccccc1-c1nc(CN2CCC(C(=O)NCCCN3CCCC3)CC2)c(C)o1`, the cell count in test [1] was 223. Moreover, the inhibition was 0% (inactive) in test [1], 25.4% (inactive) in test [3], -136% (inactive) in test [7] and 56.5% (active) in test [8]. For the same compound, the inhibition of aggregation in test [2] was -91.5% (inactive). Moreover, the nuclei count in test [2] was determined as 101%; in test [3], 94.2%. Also, the fluorescence slope in test [4] was -0.553 (inactive); in test [6] it was 0.00435 (inactive). The NADPH fluorescence slope in test [5] is 7.2e-05 (inactive).

Consider `COCCCNC(=O)C(Cc1ccccc1)NS(=O)(=O)c1ccc2c(c1)c(=O)n(C)c(=O)n2C` (centres undefined), for which, in test [1], the cell count amounted to 561. Besides, the inhibition in test [1] is -2.5% (inactive); in test [3] it was -10.2% (inactive); in test [7], -1.6% (inactive); in test [8] it was 19.2% (inactive). Moreover, in test [2], the inhibition of aggregation was 42.3% (active). Moreover, the nuclei count amounted to 94.5% in test [2] and 117% in test [3]. Moreover, the fluorescence slope was -0.468 (inactive) in test [4] and 0.00611 (inactive) in test [6]. Also, in test [5], the NADPH fluorescence slope is -8e-06 (inactive).

In the case of `COc1ccc(-c2cc(C(=O)Nc3ccc(C)cc3)no2)cc1`, the cell count in test [1] amounted to 320. For the same compound, the inhibition in test [1] was -6.5% (inactive); in test [3], -9.7% (inactive); in test [7], -20.2% (inactive); in test [8], -32.3% (inactive). In addition, the inhibition of aggregation in test [2] was -11.2% (inactive). Further, the values for the nuclei count in test [2] and in test [3] were 108% and 103%, respectively. Besides, the fluorescence slope was -0.323 (inactive) in test [4] and 0.00844 (inactive) in test [6]. The NADPH fluorescence slope in test [5] was -8.4e-07 (inactive).

In the case of `CN1C(=O)CC(C(=O)Nc2ccc(F)cc2)SC1=Nc1ccc2c(c1)OCO2` (centres undefined), in test [1], the cell count amounted to 715. For the same compound, the inhibition was -5.4% (inactive) in test [1], -15.7% (inactive) in test [3], 16.1% (inactive) in test [7] and 4.96% (inactive) in test [8]. Moreover, the inhibition of aggregation in test [2] was 11.5% (inactive). For the same compound, the nuclei count in test [2] stood at 117%; in test [3], 118%. Besides, the fluorescence slope is -0.269 (inactive) in test [4] and 0.0044 (inactive) in test [6]. For the same compound, the NADPH fluorescence slope in test [5] is -3.8e-05 (inactive).

On to `CCCCOc1cccc(NC(=O)CSc2nccn2C)c1`, for which the cell count in test [1] was 397. Further, the inhibition was 2.5% (inactive) in test [1], 6.2% (inactive) in test [3], -4.33% (inactive) in test [7] and -42.2% (inactive) in test [8]. Moreover, the inhibition of aggregation in test [2] was 0.8% (inactive). The results for the nuclei count in test [2] and in test [3] were 96.8% and 108%, respectively. The values for the fluorescence slope in test [4] and in test [6] were -0.318 (inactive) and 0.00562 (inactive), respectively. Moreover, in test [5], the NADPH fluorescence slope was -3.3e-05 (inactive).

In the case of `Cc1cc2ncn(C(=O)N3CCOCC3)c2cc1C`, the cell count in test [1] is 309. Also, the inhibition in test [1] was -2.5% (inactive); in test [3], -61.7% (inactive); in test [7] it was 4.38% (inactive); in test [8], 3.06% (inactive). In test [2], the inhibition of aggregation was 27.9% (inactive). Further, the nuclei count is 97.2% in test [2] and 122% in test [3]. Also, the results for the fluorescence slope in test [4] and in test [6] were -0.572 (inactive) and 0.00619 (inactive), respectively. The NADPH fluorescence slope in test [5] is -3.6e-05 (inactive).

For the compound `CCCN1CCN(CCCNC(=O)Cn2nc(-c3ccc(Cl)cc3)ccc2=O)CC1`, in test [1], the cell count was 514. Further, the inhibition was 13.6% (inactive) in test [1], -205% (inactive) in test [3], 9.94% (inactive) in test [7] and 11.9% (inactive) in test [8]. Besides, the inhibition of aggregation in test [2] is 0.1% (inactive). For the same compound, the nuclei count in test [2] came to 106%; in test [3] it was 131%. In addition, the fluorescence slope was -0.552 (inactive) in test [4] and 0.00614 (inactive) in test [6]. Further, in test [5], the NADPH fluorescence slope was -8.1e-05 (inactive).

With `N#Cc1ccc(CSc2nnc(-c3cnccn3)o2)cc1`, the cell count in test [1] was determined as 489. The inhibition in test [1] is -15% (inactive); in test [3], -60.9% (inactive); in test [7] it was 2.28% (inactive); in test [8] it was 5.14% (inactive). In addition, the inhibition of aggregation in test [2] was -20.4% (inactive). Besides, the nuclei count in test [2] was 106%; in test [3], 105%. The fluorescence slope is -0.555 (inactive) in test [4] and 0.00528 (inactive) in test [6]. In addition, the NADPH fluorescence slope in test [5] was -5.1e-06 (inactive).

Usually inhibition stands for the relative decrease from the control value, in per cent.

These data come from PubChem BioAssay.
